Test results taken from ChEMBL document CHEMBL1157701, “Inhibition of IkB kinase and NF-kappaB by a novel synthetic compound SK 2009” (Bioorg Med Chem, 2010).
The source made the active and inactive calls. The rule behind the calls is not given here.

Key:
KBM5 [1] = test: Cytotoxicity against human KBM5 cells at 10 uM after 72 hrs by MTT assay; format: functional, cell-based
Method in brief: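 MTT viability: KBM-5 cells (5000 per well) in triplicate with or without compound for 72 h at 37 °C. MTT (5 mg/ml in PBS) added for 2 h at 37 °C. Extraction buffer (20% SDS, 50% dimethylformamide) added overnight at 37 °C, then OD read at 570 nm.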

[2] = Cytotoxicity against human KBM5 cells assessed as cell viability at 100 uM by trypan blue assay; format: cell-based; conditions: read-out: Activity
KBM5 [3] = test: Inhibition of TNF-alpha-induced NF-kappaB activation in human KBM5 cells at 100 uM treated for 12 hrs before TNFalpha challenge measured after 30 mins by EMSA relative to control; format: cell-based
Method in brief: (§1)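 KBM-5 cells (1×10^6/mL) preincubated with compound for 12 h, then stimulated with 0.1 nM TNFα for 30 min. Nuclear extracts (15 μg protein) incubated with 16 fmol 32P-end-labeled 45-mer HIV LTR NF-κB oligonucleotide for 30 min at 37°C and resolved by EMSA. DMSO stock diluted in culture medium.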

KBM5 [4] = test: Inhibition of TNF-alpha-induced NF-kappaB activation in human KBM5 cells at 100 uM treated for 12 hrs before TNFalpha challenge measured after 30 mins by EMSA; format: cell-based; method in brief: as §1
[5] = Inhibition of VEGF protein expression in TNF-alpha-stimulated human KBM5 cells at 100 uM after 6 to 24 hrs by Western blot analysis; format: functional, cell-based
Method in brief: (§2)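 Western blot: KBM-5 lysates (30 μg protein) separated by SDS-PAGE and probed with anti-cyclin D1, Bcl-2 or VEGF (1:1000). HRP secondary (1:3000) applied for 2 h, detection by ECL, bands quantified by densitometry.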

[6] = biological target: Transcription factor p65 (Homo sapiens) (UniProt Q04206); test: Inhibition of nuclear DNA binding to NF-kappaB p65 subunit in TNF-alpha-stimulated human KBM5 cells at 50 uM after 30 mins by EMSA relative to control; format: cell-based
Method in brief: (§3)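 Direct DNA-binding test: nuclear extracts from untreated KBM-5 cells or cells given 0.1 nM TNF for 30 min were incubated for 30 min with compound at various concentrations. Binding to a 32P-labeled HIV LTR κB oligonucleotide was then assessed by EMSA.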

KBM5 [7] = test: Inhibition of NF-kappaB activation in human KBM5 cells at 5 to 100 uM treated for 12 hrs in absence of TNFalpha by EMSA
[8] = biological target: Transcription factor p65 (Homo sapiens) (UniProt Q04206); test: Inhibition of nuclear DNA binding to NF-kappaB p65 subunit in TNF-alpha-stimulated human KBM5 cells at 10 uM after 30 mins by EMSA relative to control; format: cell-based; method in brief: as §3
KBM5 [9] = test: Inhibition of NF-kappaB activation in human KBM5 cells at 100 uM treated for 12 hrs before TNFalpha challenge measured after 4 hrs by EMSA relative to control; format: cell-based
[10] = biological target: Transcription factor p65 (Homo sapiens) (UniProt Q04206); test: Inhibition of nuclear DNA binding to NF-kappaB p65 subunit in TNF-alpha-stimulated human KBM5 cells at 25 uM after 30 mins by EMSA relative to control; format: cell-based; method in brief: as §3
[11] = Inhibition of cyclin D1 protein expression in TNF-alpha-stimulated human KBM5 cells at 100 uM after 6 to 24 hrs by Western blot analysis; format: functional, cell-based; method in brief: as §2
KBM5 [12] = test: Inhibition of NF-kappaB activation in human KBM5 cells at 100 uM treated for 12 hrs before TNFalpha challenge measured after 8 hrs by EMSA relative to control; format: cell-based
Method in brief: (§4)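 Time course: KBM-5 cells (1×10^6/mL) exposed to 100 μM compound for varying times before 0.1 nM TNF for 30 min. Nuclear extracts (15 μg protein) were probed by EMSA with 16 fmol 32P-labeled HIV LTR κB 45-mer for 30 min at 37°C.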

KBM5 [13] = test: Inhibition of NF-kappaB activation in human KBM5 cells at 100 uM treated for 12 hrs before TNFalpha challenge measured after 12 hrs by EMSA relative to control; format: cell-based; method in brief: as §4
KBM5 [14] = test: Inhibition of TNF-alpha-induced IKK activation in human KBM5 cells at 100 uM treated for 12 hrs before TNFalpha challenge by immunoprecipitation assay; format: cell-based; conditions: TDE = time-dependent effect
Method in brief: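 KBM-5 cells (5×10^6/mL) preincubated with 100 μM compound for 12 h, then given 1 nM TNF for the indicated times. IKK immunoprecipitated from whole-cell lysates with anti-IKK-α and assayed at 30°C for 30 min: 50 mM HEPES pH 7.4, 20 mM MgCl2, 2 mM DTT, [32P]ATP, unlabeled ATP, 2 μg GST-IκBα(1-54). Phosphorylated substrate shown by SDS-PAGE/phosphorimaging; total IKK-α/β by immunoblot.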

KBM5 [15] = test: Inhibition of NF-kappaB activation in human KBM5 cells at 100 uM treated for 12 hrs before TNFalpha challenge measured after 6 hrs by EMSA relative to control; format: cell-based; method in brief: as §4
KBM5 [16] = test: Intrinsic activity at IKK in TNF-alpha-stimulated human KBM5 cells at 10 to 100 uM added directly to IKK immune complexes in vitro by immunoprecipitation assay
KBM5 [17] = test: Inhibition of NF-kappaB activation in human KBM5 cells at 100 uM treated for 12 hrs before TNFalpha challenge by EMSA; format: cell-based; conditions: TDE = time-dependent effect; method in brief: as §1
[18] = biological target: Transcription factor p65 (Homo sapiens) (UniProt Q04206); test: Inhibition of nuclear DNA binding to NF-kappaB p65 subunit in TNF-alpha-stimulated human KBM5 cells at 100 uM after 30 mins by EMSA relative to control; format: cell-based; method in brief: as §3
KBM5 [19] = test: Inhibition of Bcl-2 protein expression in TNF-alpha-stimulated human KBM5 cells at 100 uM after 6 to 24 hrs by Western blot analysis; format: functional, cell-based; method in brief: as §2
KBM5 [20] = test: Inhibition of TNF-alpha-induced NF-kappaB activation in human KBM5 cells treated for 12 hrs before TNFalpha challenge measured after 30 mins by EMSA; format: cell-based; method in brief: as §1

Sequence of Transcription factor p65 (Homo sapiens) (Q04206 whole entry): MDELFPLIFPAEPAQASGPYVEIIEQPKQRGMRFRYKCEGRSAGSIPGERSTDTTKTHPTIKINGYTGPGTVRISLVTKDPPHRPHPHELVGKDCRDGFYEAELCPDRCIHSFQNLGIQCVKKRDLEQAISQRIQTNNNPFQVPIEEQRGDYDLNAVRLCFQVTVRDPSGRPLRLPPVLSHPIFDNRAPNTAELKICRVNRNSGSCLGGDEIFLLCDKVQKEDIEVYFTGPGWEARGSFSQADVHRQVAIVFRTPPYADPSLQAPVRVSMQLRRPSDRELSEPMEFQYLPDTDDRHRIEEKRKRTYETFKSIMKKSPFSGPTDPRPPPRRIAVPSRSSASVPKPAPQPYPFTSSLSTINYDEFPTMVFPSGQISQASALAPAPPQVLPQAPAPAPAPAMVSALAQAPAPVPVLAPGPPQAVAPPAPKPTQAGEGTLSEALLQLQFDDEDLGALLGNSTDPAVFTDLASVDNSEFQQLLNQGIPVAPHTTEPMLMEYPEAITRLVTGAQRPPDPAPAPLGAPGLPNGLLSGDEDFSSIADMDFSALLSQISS

Compound	Activity (KBM5 [1])	viability at 100 µM [2] [%]	fold change (FC) (KBM5 [3])	inhibition (KBM5 [4]) [%]	further results
CCCCCCCC[C@@H]1COC(C)(C)O[C@@H]1CCOCc1ccccc1	Active	97	1.4	–	–
CCCCCCCC[C@H](CO)[C@H](O)CCOCc1ccccc1	Active	97	1.1	–	–
CCCCCCCC[C@H](C(=O)N1C(=O)OC[C@@H]1Cc1ccccc1)[C@H](O)CCOCc1ccccc1	Active	98	1.3	–	–
CCCCCCCCCC(=O)N1C(=O)OC[C@@H]1Cc1ccccc1	Active	97	2.4	–	–
CCCCCCC[C@H](CO)[C@H](O)CCOCc1ccccc1	Active	98	4.5	100	inhibition [5]: Active; fold change (FC) [6]: 3.8; inhibition (KBM5 [7]): inactive; fold change (FC) [8]: 3.8; fold change (FC) (KBM5 [9]): 4.2; fold change (FC) [10]: 3.9; inhibition [11]: Active; fold change (FC) (KBM5 [12]): 2.5; fold change (FC) (KBM5 [13]): 1; inhibition (KBM5 [14]): tde; fold change (FC) (KBM5 [15]): 3.1; Activity (KBM5 [16]): inactive; inhibition (KBM5 [17]): tde; fold change (FC) [18]: 3.9; inhibition (KBM5 [19]): Active; inhibition (KBM5 [20]): Dose-dependent effect
CCCCCCCCCCCCCC[C@H]1COC(=O)C[C@H]1O	Active	95	3.6	30	–
